According to ChEMBL document CHEMBL1127834, “Naphthalenic lignan lactones as selective, nonredox 5-lipoxygenase inhibitors. Synthesis and biological activity of (methoxyalkyl)thiazole and methoxytetrahydropyran hybrids” (J Med Chem, 1994):

What was measured:
Homo sapiens [1] = species: Homo sapiens; assay: In vitro inhibition of LTB4 formation in human whole blood(HWB); assay type: functional
Homo sapiens [2] = species: Homo sapiens; assay: In vitro inhibition of LTB4 formation in human peripheral blood polymorphonuclear leukocytes (HPMN); assay type: functional
[3] = Cmax value of compound was determined after 1 hr; assay type: ADME, organism-based; conditions: in vivo
Outline: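 Male Sprague-Dawley rats (2), starved overnight, dosed orally at 50 mg/kg as a solution in 0.5% methocel. Jugular vein blood sampled at 0, 0.5, 1, 2, 4, 6 and 8 h. Plasma proteins precipitated with an equal volume of acetonitrile. Supernatant analysed by reversed-phase HPLC for the lactone.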

[4] = molecular target: T1, Polyunsaturated fatty acid 5-lipoxygenase (Homo sapiens, UniProt P09917); assay: In vitro potency against human 5-Lipoxygenase
T1 sequence (P09917 whole entry): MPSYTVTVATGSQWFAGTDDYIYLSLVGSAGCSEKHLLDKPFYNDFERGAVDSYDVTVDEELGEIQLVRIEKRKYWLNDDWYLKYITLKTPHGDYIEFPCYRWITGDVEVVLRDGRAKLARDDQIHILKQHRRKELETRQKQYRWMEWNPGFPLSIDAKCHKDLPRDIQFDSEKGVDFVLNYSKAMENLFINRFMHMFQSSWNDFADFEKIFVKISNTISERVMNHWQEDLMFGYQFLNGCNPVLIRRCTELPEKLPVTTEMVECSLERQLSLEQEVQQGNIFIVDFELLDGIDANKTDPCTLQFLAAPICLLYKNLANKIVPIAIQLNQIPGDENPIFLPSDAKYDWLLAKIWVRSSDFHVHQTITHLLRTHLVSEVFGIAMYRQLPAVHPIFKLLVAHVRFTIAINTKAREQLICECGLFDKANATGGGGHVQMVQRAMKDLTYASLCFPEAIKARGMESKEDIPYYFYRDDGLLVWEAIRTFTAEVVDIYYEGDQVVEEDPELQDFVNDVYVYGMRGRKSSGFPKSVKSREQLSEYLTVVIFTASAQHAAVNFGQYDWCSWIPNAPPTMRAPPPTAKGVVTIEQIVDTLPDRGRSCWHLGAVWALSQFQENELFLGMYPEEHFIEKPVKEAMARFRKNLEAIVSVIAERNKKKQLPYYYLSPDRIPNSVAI
Outline: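 Soluble cell-free fraction of Sf9 cells expressing recombinant human 5-LO (10 μg protein/mL). Conjugated diene formation followed at A234. Inhibitors added from 500-fold DMSO stocks.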

Rattus norvegicus [5] = species: Rattus norvegicus; assay: Dose-dependent inhibition of LTB4 by the compound after 3h of oral pretreatment in rat pleural; assay type: functional
Monkey = assay: Inhibition of antigen-induced bronchoconstriction in allergic squirrel monkeys at 0.3 mg/kg; assay type: functional; conditions: in Saimiri
Outline: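 Allergic squirrel monkeys dosed orally at 0.3 mg/kg 4 h before aerosol challenge with Ascaris antigen. Read-outs were the increase in airway resistance (RL) and the decrease in dynamic compliance (Cdyn).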

Rattus norvegicus [6] = species: Rattus norvegicus; assay: Dose-dependent inhibition of LTB4 by the compound after 2 hr of oral pretreatment in rat pleural; assay type: functional

SMILES | IC50 (Homo sapiens [1]) | IC50 (Homo sapiens [2]) | Cmax [3] | IC50 [4] | ED50 (Rattus norvegicus [5]) | inhibition in vivo at 0.3 mg/kg (Monkey) | ED50 (Rattus norvegicus [6])
COC1(c2cccc(COc3ccc4ccccc4c3)c2)CCOCC1 | 1500 nM | 55 nM |  | 1000 nM |  |  | 
CCC(OC)(c1cccc(OCc2ccc3c(-c4ccccc4)c4c(cc3c2)C(=O)OC4)c1)c1nccs1 (configuration not stated) | 700 nM | 2.2 nM |  | 50 nM |  |  | 
COC1(c2cccc(COc3ccc4c(-c5ccccc5)c(CO)c(C(=O)[O-])cc4c3)c2)CCOCC1.[Na+] |  |  |  |  | 0.6 mg/kg | 95% | 
CC(c1cc2ccccc2s1)N(O)C(N)=O (configuration not stated) [ZILEUTON] | 2000 nM |  |  |  |  |  | 
CCC(OC)(c1cccc(OCc2ccc3ccccc3c2)c1)c1nccs1 (configuration not stated) [ZM-211965] | 700 nM | 4.4 nM |  |  |  |  | 

The next lines start with results.

IC50 (Homo sapiens [1]) | IC50 (Homo sapiens [2]) | Cmax [3] | IC50 [4] | SMILES | ED50 (Rattus norvegicus [5]) | inhibition in vivo at 0.3 mg/kg (Monkey) | ED50 (Rattus norvegicus [6])
50 nM | 1.5 nM | 4 µM |  | COC1(c2cccc(COc3ccc4c(-c5ccccc5)c5c(cc4c3)C(=O)OC5)c2)CCOCC1 |  |  | 
50 nM | 0.9 nM |  | 20 nM | COC1(c2cccc(OCc3ccc4c(-c5ccccc5)c5c(cc4c3)C(=O)OC5)c2)CCOCC1 |  |  | 
> 3000 nM | 11 nM |  |  | CCC(OC)(c1cccc(COc2ccc3ccccc3c2)c1)c1nccs1 (configuration not stated) |  |  | 
1400 nM | 4.8 nM |  | 160 nM | CCC(OC)(c1cccc(COc2ccc3c(-c4ccccc4)c4c(cc3c2)C(=O)OC4)c1)c1nccs1 (configuration not stated) |  |  | 
60 nM | 1.2 nM |  | 10 nM | COC1(c2cccc(OCc3ccc4ccccc4c3)c2)CCOCC1 |  |  | 
 |  |  | 5000 nM | CC(C)(C)Sc1c(CC(C)(C)C(=O)O)n(Cc2ccc(Cl)cc2)c2ccc(OCc3ccc4ccccc4n3)cc12 [QUIFLAPON] |  |  | 0.5 mg/kg
